Measured values from ChEMBL document CHEMBL1122116, “Antiparasitic agents. 5. Synthesis and anthelmintic activities of novel 2-heteroaromatic-substituted isothiocyanatobenzoxazoles and benzothiazoles” (J Med Chem, 1982).

Legend:
Ovis aries [1] = test: Percent reduction in nematode fecal egg count was measured in sheep following 50 mg/kg p.o.; assay type: functional; conditions: route oral
Rodentolepis nana = test: Mouse oral clearance was measured against Hymenolepiasis nana.; assay type: functional; set-up: concentration or dose not given beside the values
Summary of the method: (§1)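 Mice experimentally infected with N. dubius (nematode) or H. nana (tapeworm) received the compound in the diet at 0.2%. Read-out is percent clearance of worms after oral dosing.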

[2] = system: Heligmosomoides polygyrus; test: Mouse oral clearance was measured against Nematospiroides dubius; assay type: functional; set-up: concentration or dose not given beside the values; summary of the method: as §1
Ovis aries [3] = test: Percent reduction in fecal egg count was measured in sheep dosed at 25 mg/kg.; assay type: functional
Ovis aries [4] = test: Percent reduction in fecal egg count was measured in sheep dosed at 58 mg/kg.; assay type: functional
Ovis aries [5] = test: Percent reduction in fecal egg count was measured in sheep dosed at 100 mg/kg.; assay type: functional
[6] = system: Heligmosomoides polygyrus; test: Titration of anthelmintic activity against Nematospiroides dubius in mice at 0.1 concentration of diet.; assay type: ADME, organism-based; conditions: in vivo, po
Summary of the method: (§2)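 Titration in mice experimentally infected with N. dubius, with the compound mixed into the diet at a series of levels. Read-out is nematode clearance.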

[7] = system: Heligmosomoides polygyrus; test: Titration of anthelmintic activity against Nematospiroides dubius in mice at 0.0125 concentration of diet.; assay type: ADME, organism-based; conditions: in vivo, po; summary of the method: as §2
[8] = system: Heligmosomoides polygyrus; test: Titration of anthelmintic activity against Nematospiroides dubius in mice at 0.025 concentration of diet.; assay type: ADME, organism-based; conditions: in vivo, po; summary of the method: as §2
[9] = system: Heligmosomoides polygyrus; test: Titration of anthelmintic activity against Nematospiroides dubius in mice at 0.05 concentration of diet.; assay type: ADME, organism-based; conditions: in vivo, po; summary of the method: as §2
[10] = system: Heligmosomoides polygyrus; test: Titration of anthelmintic activity against Nematospiroides dubius in mice at 0.2 concentration of diet.; assay type: ADME, organism-based; conditions: in vivo, po; summary of the method: as §2
Ovis aries [11] = test: Percent reduction in fecal egg count was measured in sheep dosed at 50 mg/kg.; assay type: ADME, organism-based; set-up: dose 50 mg/kg; conditions: in vivo
Ovis aries [12] = test: Percent reduction in fecal egg count was measured in sheep dosed at 44 mg/kg.; assay type: functional

Row | Compound | Reduction (Ovis aries [1]) | Activity (Rodentolepis nana) | Activity [2] | also measured
1 | S=C=Nc1ccc2oc(-c3ccncc3)nc2c1 | 40% | 0% | 0% | 
2 | S=C=Nc1ccc2nc(-c3cccnc3)sc2c1.S=C=Nc1ccc2sc(-c3cccnc3)nc2c1 | 99% | 100% | 99% | 
3 | S=C=Nc1ccc2oc(-c3cccs3)nc2c1 |  | 0% | 98% | 
4 | S=C=Nc1ccnc(-c2nc3ccccc3o2)c1 | 10% | 0% | 0% | 
5 | S=C=Nc1ccc2oc(-c3ccc(CN4CCOCC4)o3)nc2c1 |  | 0% | 0% | 
6 | S=C=Nc1ccc2nc(-c3cccnc3)oc2c1.S=C=Nc1ccc2oc(-c3cccnc3)nc2c1 |  |  |  | Reduction (Ovis aries [3]): 94%
7 | S=C=Nc1ccc2nc(-c3cccs3)oc2c1 |  | 0% | 0% | 
8 | S=C=Nc1ccc2[nH]c(-c3ccccn3)nc2c1 | 100% | 100% | 0% | 
9 | S=C=Nc1ccc2sc(-c3ccccn3)nc2c1 |  | 50% | 20% | Reduction (Ovis aries [4]): 36%
10 | Cc1ccc(-c2nc3cc(N=C=S)ccc3o2)o1 |  | 66% | 100% | Reduction (Ovis aries [5]): 97%
11 | S=C=Nc1ccc2oc(-c3ccco3)nc2c1 |  | 0% | 100% | Activity [6]: 88%; Activity [7]: 0%; Reduction (Ovis aries [5]): 97%; Activity [8]: 0%; Activity [9]: 39%; Activity [10]: 100%
12 | S=C=Nc1ccc2nc(-c3ccccn3)oc2c1.S=C=Nc1ccc2oc(-c3ccccn3)nc2c1 | 35% | 50% | 0% | 
13 | Cc1cc2oc(-c3ccccn3)nc2cc1N=C=S | 90% | 0% | 0% | 
14 | Cc1ccsc1-c1nc2cc(N=C=S)ccc2o1 |  | 0% | 78% | 
15 | S=C=Nc1ccc2nc(-c3ccccn3)sc2c1 | 65% | 75% | 0% | 
16 | Cn1cccc1-c1nc2cc(N=C=S)ccc2o1 | 34% | 25% | 100% | Activity [6]: 81%; Activity [7]: 0%; Activity [8]: 25%; Activity [9]: 45%; Activity [10]: 100%
17 | S=C=Nc1ccc2oc(-c3cccnc3)nc2c1 |  |  |  | Reduction (Ovis aries [11]): 69%
18 | CN1CCN(c2ccc(-c3nc4cc(N=C=S)ccc4o3)cn2)CC1 | 0% | 0% | 0% | 
19 | S=C=Nc1ccc2nc(-c3cnccn3)oc2c1.S=C=Nc1ccc2oc(-c3cnccn3)nc2c1 | 93% |  | 0% | 
20 | S=C=Nc1cc(Cl)c2oc(-c3cccnc3)nc2c1 | 0% | 0% | 0% | 

Row | Compound | Reduction (Ovis aries [1]) | Activity (Rodentolepis nana) | Activity [2] | also measured
21 | S=C=Nc1ccc2sc(-c3cccnc3)nc2c1 |  | 0% | 58% | 
22 | CN1CCN(Cc2ccc(-c3nc4cc(N=C=S)ccc4o3)s2)CC1 |  | 0% | 0% | 
23 | Cc1cc2nc(-c3cccnc3)oc2cc1N=C=S |  | 0% | 0% | Reduction (Ovis aries [12]): 99%
24 | S=C=Nc1cc(Cl)c2oc(-c3cccs3)nc2c1 |  | 0% | 0% | 
25 | S=C=Nc1ccc2oc(-c3ccc(Cl)nc3)nc2c1 | 97% | 0% | 0% | 
26 | S=C=Nc1ccc2nc(-c3ccc(N4CCOCC4)nc3)oc2c1.S=C=Nc1ccc2oc(-c3ccc(N4CCOCC4)nc3)nc2c1 | 27% | 0% | 0% | 
27 | S=C=Nc1ccc2nc(-c3cccnc3)oc2c1 | 78% | 0% | 46% | 
28 | COc1cc2sc(-c3cccnc3)nc2cc1N=C=S | 40% | 0% | 5% | 
29 | CN(C)c1ccc(-c2nc3cc(N=C=S)ccc3o2)cn1.CN(C)c1ccc(-c2nc3ccc(N=C=S)cc3o2)cn1 |  | 0% | 0% | 
30 | Cc1ccc(-c2nc3cc(N=C=S)ccc3o2)s1 |  | 33% | 0% | 
31 | S=C=Nc1ccc2oc(-c3sccc3CN3CCOCC3)nc2c1 |  | 0% | 0% | 
32 | S=C=Nc1ccc2oc(-c3ccc(CN4CCOCC4)s3)nc2c1 |  | 66% | 0% | 
33 | Cn1cccc1-c1nc2cc(N=C=S)cc(Cl)c2o1 |  | 0% | 0% | 
34 | S=C=Nc1ccc2oc(-c3ccccc3)nc2c1 | 57% | 0% | 60% | 
35 | S=C=Nc1ccc2sc(-c3cccs3)nc2c1 | 57% | 0% | 61% | 
36 | Cc1cc2oc(-c3cccnc3)nc2cc1N=C=S |  | 0% | 99% | Reduction (Ovis aries [3]): 0%
37 | S=C=Nc1cc(Cl)c2oc(-c3ccc(Cl)nc3)nc2c1 |  | 0% | 0% | 
38 | CCN(CC)Cc1ccc(-c2nc3cc(N=C=S)ccc3o2)s1.Cl |  | 0% | 0% | 
39 | c1ccc2[nH]c(-c3cscn3)nc2c1 [THIABENDAZOLE] |  |  |  | Activity [6]: 89%; Activity [7]: 40%; Activity [8]: 47%; Activity [10]: 96%
